For four compounds, inhibition and IC50 results are on record in ChEMBL document CHEMBL1649362, “Cytotoxic triterpenoids from Maytenus retusa” (J Nat Prod, 2010).

The first assay relates to MCF7. The experiment in a line: Cytotoxicity against human MCF7 cells at 30 uM after 48 hrs by MTT assay. Format: functional. The settings on record: MCF7, 48 h. A digest of the protocol: (§1)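 MCF-7 cells (ATCC) maintained in DMEM with 10% FBS and plated at 10 000 cells/well. MTT (0.5 mg/mL final) then incubated 3 h at 37 °C. Formazan solubilized in 20% SDS/0.02 M HCl and absorbance read at 570 nm. IC50 from nonlinear regression.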
`COC(=O)[C@@]1(C)C[C@@H]2[C@@](C)(CC[C@]3(C)C4CC(=O)c5c(cc(O)c(O)c5C=O)[C@]4(C)CC[C@@]23C)CC1=O` (stereo partly drawn) [MACROCARPIN A] returned an inhibition at 30 µM of 36%.
Still for that read-out and setting: in the case of `CC1=C(O)C(=O)CC2[C@]3(C)CC[C@@]4(C)[C@@H]5C[C@](C)(C(=O)O)CC[C@]5(C)CC[C@]4(C)C3CC[C@]12C=O` (stereo partly drawn) [CANGORONINE] it was 15%.
Same read-out and setting: in the case of `COC(=O)[C@@]1(C)C[C@@H]2[C@@](C)(CC[C@]3(C)C4=CC=C5C(=CC(=O)C(O)=C5C)[C@]4(C)CC[C@@]23C)CC1=O` [21-OXOPRISTIMERINE] it was 91%; in that of `COC(=O)[C@@]1(C)C[C@@H]2[C@@](C)(CC[C@]3(C)C4CC(=O)c5c(cc(O)c(O)c5C)[C@]4(C)CC[C@@]23C)CC1=O` (stereo partly drawn) [BLEPHARODOL], 7%.

A further assay concerns MCF7. The experiment in a line: Cytotoxicity against human MCF7 cells after 48 hrs by MTT assay. The settings on record: MCF7, 48 h. Format: functional, cell-based. A digest of the protocol:
as §1
On the technique in general: Tetrazolium assays rely on reduction of a dye to a coloured formazan, in cell work by metabolically active cells.
`COC(=O)[C@@]1(C)C[C@@H]2[C@@](C)(CC[C@]3(C)C4CC(=O)c5c(cc(O)c(O)c5C=O)[C@]4(C)CC[C@@]23C)CC1=O` (stereo partly drawn) [MACROCARPIN A] gave an IC50 above 30 µM.
Consider `COC(=O)[C@@]1(C)C[C@@H]2[C@@](C)(CC[C@]3(C)C4=CC=C5C(=CC(=O)C(O)=C5C)[C@]4(C)CC[C@@]23C)CC1=O` [21-OXOPRISTIMERINE], for which it took 10 µM to reach half-maximal inhibition (IC50).

In another assay the test system is HL-60. Put plainly: Cytotoxicity against human HL60 cells at 10 uM after 48 hrs by MTT assay. The format is functional. Particulars: HL-60, 48 h. Put shortly:
(§2)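 HL60 cells (ATCC) grown in RPMI with 10% FBS and seeded at 10 000 cells/well. After 48 h exposure, MTT added (0.5 mg/mL final) for 3 h at 37 °C. Formazan dissolved in SDS-HCl (20% SDS, 0.02 M HCl) and read at 570 nm. IC50 obtained by nonlinear regression.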
Turning to `COC(=O)[C@@]1(C)C[C@@H]2[C@@](C)(CC[C@]3(C)C4CC(=O)c5c(cc(O)c(O)c5C=O)[C@]4(C)CC[C@@]23C)CC1=O` (stereo partly drawn) [MACROCARPIN A], testing at 10 µM gave an inhibition of 100%.
On the same count and under the same terms, to `CC1=C(O)C(=O)CC2[C@]3(C)CC[C@@]4(C)[C@@H]5C[C@](C)(C(=O)O)CC[C@]5(C)CC[C@]4(C)C3CC[C@]12C=O` (stereo partly drawn) [CANGORONINE] belongs 48%; to `COC(=O)[C@@]1(C)C[C@@H]2[C@@](C)(CC[C@]3(C)C4=CC=C5C(=CC(=O)C(O)=C5C)[C@]4(C)CC[C@@]23C)CC1=O` [21-OXOPRISTIMERINE], 88%.
Still for that read-out and setting: in the case of `COC(=O)[C@@]1(C)C[C@@H]2[C@@](C)(CC[C@]3(C)C4CC(=O)c5c(cc(O)c(O)c5C)[C@]4(C)CC[C@@]23C)CC1=O` (stereo partly drawn) [BLEPHARODOL] it was 79%.

For a further assay, the system named is HL-60. The experiment in a line: Cytotoxicity against human HL60 cells after 48 hrs by MTT assay. Format: functional, cell-based. The settings on record: HL-60, 48 h. A digest of the protocol:
as §2
`COC(=O)[C@@]1(C)C[C@@H]2[C@@](C)(CC[C@]3(C)C4CC(=O)c5c(cc(O)c(O)c5C=O)[C@]4(C)CC[C@@]23C)CC1=O` (stereo partly drawn) [MACROCARPIN A] yielded an IC50 of 1.7 µM.
Still for that read-out and setting: to `COC(=O)[C@@]1(C)C[C@@H]2[C@@](C)(CC[C@]3(C)C4=CC=C5C(=CC(=O)C(O)=C5C)[C@]4(C)CC[C@@]23C)CC1=O` [21-OXOPRISTIMERINE] belongs 1.4 µM.

The test system of another assay is HL-60. The experiment in a line: Cytotoxicity against human HL60 cells at 1 uM after 48 hrs by MTT assay. Format: functional. Particulars: HL-60, 48 h. A digest of the protocol: as §2
Compound `COC(=O)[C@@]1(C)C[C@@H]2[C@@](C)(CC[C@]3(C)C4CC(=O)c5c(cc(O)c(O)c5C=O)[C@]4(C)CC[C@@]23C)CC1=O` (stereo partly drawn) [MACROCARPIN A] showed an inhibition at 1 µM of 0%.
The same measure, in the same setting: in the case of `CC1=C(O)C(=O)CC2[C@]3(C)CC[C@@]4(C)[C@@H]5C[C@](C)(C(=O)O)CC[C@]5(C)CC[C@]4(C)C3CC[C@]12C=O` (stereo partly drawn) [CANGORONINE] it was 40%; in that of `COC(=O)[C@@]1(C)C[C@@H]2[C@@](C)(CC[C@]3(C)C4=CC=C5C(=CC(=O)C(O)=C5C)[C@]4(C)CC[C@@]23C)CC1=O` [21-OXOPRISTIMERINE], 0%; in that of `COC(=O)[C@@]1(C)C[C@@H]2[C@@](C)(CC[C@]3(C)C4CC(=O)c5c(cc(O)c(O)c5C)[C@]4(C)CC[C@@]23C)CC1=O` (stereo partly drawn) [BLEPHARODOL], 69%.

A further assay has as its system MCF7. The experiment in a line: Cytotoxicity against human MCF7 cells at 10 uM after 48 hrs by MTT assay. The format is functional. The settings on record: MCF7, 48 h. Put shortly: as §1
In turn, `COC(=O)[C@@]1(C)C[C@@H]2[C@@](C)(CC[C@]3(C)C4CC(=O)c5c(cc(O)c(O)c5C=O)[C@]4(C)CC[C@@]23C)CC1=O` (stereo partly drawn) [MACROCARPIN A] registered an inhibition at 10 µM of 25%.
Same read-out and setting: to `CC1=C(O)C(=O)CC2[C@]3(C)CC[C@@]4(C)[C@@H]5C[C@](C)(C(=O)O)CC[C@]5(C)CC[C@]4(C)C3CC[C@]12C=O` (stereo partly drawn) [CANGORONINE] belongs 9%; to `COC(=O)[C@@]1(C)C[C@@H]2[C@@](C)(CC[C@]3(C)C4=CC=C5C(=CC(=O)C(O)=C5C)[C@]4(C)CC[C@@]23C)CC1=O` [21-OXOPRISTIMERINE], 32%; to `COC(=O)[C@@]1(C)C[C@@H]2[C@@](C)(CC[C@]3(C)C4CC(=O)c5c(cc(O)c(O)c5C)[C@]4(C)CC[C@@]23C)CC1=O` (stereo partly drawn) [BLEPHARODOL], 8%.

For the next assay, the system named is MCF7. Put plainly: Cytotoxicity against human MCF7 cells at 1 uM after 48 hrs by MTT assay. Format: functional. The settings on record: MCF7, 48 h. Put shortly:
as §1
For the compound `COC(=O)[C@@]1(C)C[C@@H]2[C@@](C)(CC[C@]3(C)C4CC(=O)c5c(cc(O)c(O)c5C=O)[C@]4(C)CC[C@@]23C)CC1=O` (stereo partly drawn) [MACROCARPIN A], the inhibition at 1 µM is 14%.
Still for that read-out and setting: in the case of `CC1=C(O)C(=O)CC2[C@]3(C)CC[C@@]4(C)[C@@H]5C[C@](C)(C(=O)O)CC[C@]5(C)CC[C@]4(C)C3CC[C@]12C=O` (stereo partly drawn) [CANGORONINE] it was 16%; in that of `COC(=O)[C@@]1(C)C[C@@H]2[C@@](C)(CC[C@]3(C)C4=CC=C5C(=CC(=O)C(O)=C5C)[C@]4(C)CC[C@@]23C)CC1=O` [21-OXOPRISTIMERINE], 0%; in that of `COC(=O)[C@@]1(C)C[C@@H]2[C@@](C)(CC[C@]3(C)C4CC(=O)c5c(cc(O)c(O)c5C)[C@]4(C)CC[C@@]23C)CC1=O` (stereo partly drawn) [BLEPHARODOL], 15%.

The next assay relates to HL-60. Put plainly: Cytotoxicity against human HL60 cells at 30 uM after 48 hrs by MTT assay. Format: functional. Particulars: HL-60, 48 h. A digest of the protocol:
as §2
`COC(=O)[C@@]1(C)C[C@@H]2[C@@](C)(CC[C@]3(C)C4CC(=O)c5c(cc(O)c(O)c5C=O)[C@]4(C)CC[C@@]23C)CC1=O` (stereo partly drawn) [MACROCARPIN A] gave an inhibition at 30 µM of 100%.
Same read-out and setting: in the case of `CC1=C(O)C(=O)CC2[C@]3(C)CC[C@@]4(C)[C@@H]5C[C@](C)(C(=O)O)CC[C@]5(C)CC[C@]4(C)C3CC[C@]12C=O` (stereo partly drawn) [CANGORONINE] it was 60%; in that of `COC(=O)[C@@]1(C)C[C@@H]2[C@@](C)(CC[C@]3(C)C4=CC=C5C(=CC(=O)C(O)=C5C)[C@]4(C)CC[C@@]23C)CC1=O` [21-OXOPRISTIMERINE], 100%; in that of `COC(=O)[C@@]1(C)C[C@@H]2[C@@](C)(CC[C@]3(C)C4CC(=O)c5c(cc(O)c(O)c5C)[C@]4(C)CC[C@@]23C)CC1=O` (stereo partly drawn) [BLEPHARODOL], 100%.

For orientation: inhibition means the relative decrease from the control value, in per cent. As a reminder, the IC50 is the concentration that gives 50% inhibition. Read a high IC50 as a need for much substance.
